Screening data deposited in PubChem by several laboratories.
D1 mod: allosterically modulates the human D1 dopamine receptor; 58,000 tested, 5.9% active; HEK293 D1, CRE-luciferase, dopamine EC30 potentiation; actives deviate in either direction; B-score at 10 µM; AID 641; P21728;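 active means luminescence count or its row- and column-corrected plate score outside the 99.7% band of the plate's sample wells, on either side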
RORA act: activates the human nuclear receptor RORA | P35398 | 65,000 tested, 1.5% active | CHO-K1 Gal4-RORA LBD luciferase reporter, luminescence; percent increase over mock-subtracted basal signal | activation, % at 10 µM;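 active means activation above the mean of all tested compounds plus 3 SD, cut at about 49% in these data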;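 further: 0% = DMSO-treated RORA cells and 100% = added signal equal to DMSO minus mock-transfected cells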
M1 antag: blocks the rat M1 muscarinic receptor response to acetylcholine; P08482; CHO-M1 cells, Fluo-4 calcium, ACh EC80 antagonist mode; stronger effect = lower value; B-score at 10 µM; 64,000 tested, 3.4% active; AID 628;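 active means calcium fluorescence response, raw or row-and-column corrected B-score, differing from the plate sample mean either way at a set confidence level, mostly lower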
M1 ag: M1 muscarinic receptor agonism; B-score at 10 µM; CHO-M1 cells, Fluo-4 calcium fluorescence, agonist mode; stronger effect = higher value; 64,000 tested, 3% active;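 active means fluorescence rise, raw or as B-score row- and column-corrected plate score, outside the 99.7% band of its plate's samples, either direction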
SF1 activator: activates the human nuclear receptor SF-1; CHO-K1 Gal4-SF-1 LBD luciferase reporter; % increase over DMSO SF-1-specific signal; 65,000 tested, 1.9% active; Q13285; AID 522; activation, % at 10 µM;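 active means activation above the mean activation of all tested compounds plus 3 SD, cut at about 50% in these data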
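Material: Transient Gal4-SF-1 LBD reporter, CHO-K1 | Input: 4,000 cells/well | Dosing: One dose, 10 µM compound, 1% DMSO | Incubation: 20 h compound treatment, 37 °C | Detection: SteadyLite luciferase luminescence | Evaluation: Percent activation relative to DMSO median and mock-transfected background | Benchmarks: DMSO-treated SF-1-transfected cells as negative, DMSO-treated mock-transfected cells lacking SF-1 as background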
Htt clearance: compounds clearing mutant huntingtin protein. 47,000 tested, 0.42% active. HeLa Exon1htt(103Q)mCFP, aggregate imaging; zero = plate's median compound well. inhibition, % at 1.5 µM;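 active means inhibition of aggregate fluorescence above about 70%, also judged a hit by eye on the cell image, limit read from the data, passing the limit was not always enough; inconclusive means no rule stated for this call; inactive means not judged a hit on image review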;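 further: cells exposed to compound for three days before fixation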
M1 ag confirm: confirmation of rat M1 muscarinic receptor agonists. shares compounds with M1 ag. CHO-M1 cells, Fluo-4 calcium fluorescence, agonist mode; actives lie on both sides. fluorescence change (max-min) at 10 µM. 1,700 tested, 19% active;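 active means fluorescence change differs from the solvent-only DMSO control mean at a set confidence level in both duplicate runs; inconclusive means differs from solvent-only control mean in just one of two runs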;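 further: an EC20 dose of acetylcholine follows compound addition during the same imaging run; raw fluorescence intensity difference in instrument units with no normalization to controls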
M4 ag counter: rat M4 muscarinic agonism, M1 counter-screen. CHO M4/Gqi5 cells, Fluo-4 calcium fluorescence, agonist mode; actives lie on both sides. 1,700 tested, 9% active. shares compounds with M1 ag. fluorescence change (max-min) at 10 µM. AID 1741;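 active means fluorescence change differing from the plate's solvent-only control wells at 99.7% confidence in both duplicates, whether higher or lower; inconclusive means differs from solvent controls in only one of two duplicates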
Target sequence (P08485 whole entry, looked up): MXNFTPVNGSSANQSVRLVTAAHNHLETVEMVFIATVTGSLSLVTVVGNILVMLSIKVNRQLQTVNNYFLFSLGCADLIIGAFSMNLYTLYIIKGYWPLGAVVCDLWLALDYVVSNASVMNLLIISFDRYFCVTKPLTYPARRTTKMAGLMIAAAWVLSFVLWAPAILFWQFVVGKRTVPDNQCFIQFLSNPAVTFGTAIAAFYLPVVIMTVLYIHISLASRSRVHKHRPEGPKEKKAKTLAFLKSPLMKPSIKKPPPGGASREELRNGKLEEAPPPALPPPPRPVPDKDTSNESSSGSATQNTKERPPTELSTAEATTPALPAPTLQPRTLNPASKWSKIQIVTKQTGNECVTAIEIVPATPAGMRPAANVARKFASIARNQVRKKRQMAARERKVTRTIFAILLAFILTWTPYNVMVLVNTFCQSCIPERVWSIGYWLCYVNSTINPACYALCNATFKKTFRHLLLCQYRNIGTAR
M1 antag confirm: M1 muscarinic receptor (rat) antagonism, confirmed; shares compounds with M1 antag; AID 677; CHO-M1 cells, Fluo-4 calcium, ACh EC80 antagonism; stronger effect = lower value; 1,700 tested, 43% active; calcium response (max-min fluorescence) at 10 µM;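 active means calcium response below the same-plate mean of wells given acetylcholine alone at its 80%-effect dose, minus 3 SD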;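 further: raw fluorescence intensity difference in arbitrary instrument units and not normalized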
mGluR4 antag: mGluR4 (human) activity, M1 antagonist secondary assay; shares compounds with M1 antag; CHO-mGluR4 calcium flux, Fluo-4 fluorescence, glutamate EC80; stronger effect = lower value; fluorescence response (max-min) at 10 µM; 1,700 tested, 0.9% active;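 active means fluorescence response below the plate's average for near-maximal glutamate wells, less 3 SD of those wells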;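 further: raw unnormalized fluorescence span taken in the window right after glutamate addition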
D1 PAM confirm: confirmation of human D1 dopamine receptor allosteric modulators | AID 642 | HEK293 D1 CRE-luciferase, dopamine EC30 potentiation; stronger effect = higher value | 2,200 tested, 88% active | shares compounds with D1 mod | luminescence at 10 µM;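 active means luminescence in either of two replicates above the same-plate mean plus 3 SD of the low-dose dopamine control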
D1 ag no DA: D1 (human) signaling in absence of dopamine | 1,900 tested, 0.8% active | AID 646 | luminescence at 10 µM | shares compounds with D1 mod | HEK293 D1 CRE-luciferase, luminescence, no dopamine; stronger effect = higher value; in the data active means luminescence above about 3900
Isoprot counter: counter-screen for D1 modulators: isoproterenol response in HEK293 cells. calls only at 10 µM. shares compounds with D1 mod. 2,200 tested, 63% active. HEK293 D1 CRE-luciferase, isoproterenol EC30 counter-screen;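 active means luminescence in either replicate above plate mean of wells with a partly effective reference agonist dose plus 3 SD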;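 further: isoproterenol raises cAMP through native beta-adrenoceptor Gs so signal bypasses D1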
The depositor's hits bear a star; i = inactive; ? = inconclusive; . = no result given. Sampled rows, rich in hits. Any-hit rate of the full collection: about 11%.

SMILES	D1 mod	RORA act	M1 antag	M1 ag	SF1 activator	Htt clearance	M1 ag confirm	M4 ag counter	others
O=C(c1cc(-c2ccccc2)nc2ccccc12)N1CCC2(CC1)OCCO2	1.1	3.0	-0.033	4.26*	13.9	7.2	-16.5	-41.9
CCC(=NCC1CCCO1)c1c(O)n(-c2ccc(Cl)cc2)c(=O)[nH]c1=O (stereo not drawn)	0.189	-5.4	0.00616	-0.209	-6.5	11.4	.	.
COC(=O)c1ccc(CN2CCN(Cc3ccccc3)CC2)cc1	0.554	-1.2	-3.06*	0.48	-1.0	21.9	.	.	M1 antag confirm=428*;mGluR4 antag=234
Cc1c(/C=C2/CC3C4CC=C5CC(O)CCC5(C)C4CCC3(C)C2=O)cnn1C (stereo not drawn)	.	.	.	.	.	3.7	.	.
Cn1nc(-c2ccc(OCC(=O)N3CCN(Cc4ccccc4)CC3)cc2)c2ccccc2c1=O	0.752	4.6	-2.01*	5.4*	-30.8	-255.2	?	-72.2
O=C(c1cnn2c(C(F)(F)F)cc(-c3ccccc3)nc12)N1CCC2(CC1)OCCO2	.	.	.	.	.	31.0	.	.
CC12CN3CC(c4ccccc4)(CN(C1)C31CCCCC1)C2=O	-0.535	-10.6	0.0655	0.0491	29.4	0.1	.	.
CN(C)c1ccc(N=Cc2c(O)n(CCC3=CCCCC3)c(=O)[nH]c2=O)cc1	-0.475	-5.5	-1.05	7.92*	4.5	-16.8	?	12.9
C=CCn1c(O)c(C=Nc2ccc(N(CC)CC)cc2)c(=O)[nH]c1=O	.	8.5	-0.00932	17*	-7.8	.	15.4	17.7
CCN(CC)c1ccc(N=Cc2c(O)n(CCC3=CCCCC3)c(=O)[nH]c2=O)cc1	0.32	-4.8	-0.648	109*	13.8	.	578*	627*
CCOC(=O)c1c(C)n(Cc2ccc3c(c2)OCO3)c2ccc(O)cc12	.	.	.	.	.	18.5	.	.
O=c1cccc2n1CC1CC2CN(Cc2c(Cl)cccc2Cl)C1 (stereo not drawn)	0.466	-4.5	-0.00342	0.144	-3.0	.	.	.
CCCCn1c(O)c(C=Nc2c(C)n(C)n(-c3ccccc3)c2=O)c(=O)[nH]c1=O	-0.00381	-2.5	-2.52*	-0.341	-8.2	12.9	.	.	M1 antag confirm=511;mGluR4 antag=209
CCNCC1(c2ccc(OC)c(OC)c2)CCCC1	0.554	-18.0	-15.4*	46.6*	3.7	.	-7.68	-26.9
C[N+]1(C)CCN(c2ccccc2)CC1	0.223	-6.0	-0.161	-1.43	-8.9	.	.	.
O=c1[nH]c(=O)n(-c2ccc(F)cc2)c(O)c1C=Nc1ccccc1N1CCCC1	-0.0916	-5.4	0.0997	4.25*	-24.4	-9.4	-2.11	?
Cc1ccc2c(c1)CC1(CN2C)C(=O)NC(=O)N(c2ccc(C)c(C)c2)C1=O (stereo not drawn)	0.263	4.0	0.275	-0.919	31.3	.	.	.
Oc1ccc(Cl)cc1CN1CCN(Cc2ccccc2)CC1	.	.	.	.	.	-4.1	.	.
Cn1c2ccccc2c2c(C(=O)N3CCC4(CC3)OCCO4)cn(C3CCCC3)c(=O)c21	-0.0133	7.9	-0.729	14.4*	1.6	8.3	-4.01	-26.4
COCCn1cc(C(=O)N2CCC3(CC2)OCCO3)c2c3ccccc3n(C)c2c1=O	0.0151	17.5	-0.235	-1.02	0.7	-9.6	.	.
CN(C)P(=NC(=S)c1cccn1C)(N(C)C)N(C)C	.	-10.6	0.208	-0.29	3.8	.	.	.
Cc1ccc(C)c(NC(=O)CSc2nnc([C@@H](N)Cc3c[nH]c4ccccc34)o2)c1	-0.365	-5.3	0.0255	-0.476	13.0	.	.	.
CN(CC1COc2ccccc2O1)c1nc(-c2cccnc2)nc2ccccc12 (stereo not drawn)	1.09	-24.3	-3.88*	1.67	-4.2	1.9	.	.	M1 antag confirm=573;mGluR4 antag=228
CC(=NCCCN1CCOCC1)c1c(O)[nH]c(=O)[nH]c1=O	-0.469	-20.5	0.413	1.48*	0.1	24.0	?	-73
CCCC(C)(COC(N)=O)COC(=O)NC(C)C (stereo not drawn)	-0.158	-28.7	1.84	-0.423	5.5	.	.	.
SMILES	D1 mod	RORA act	M1 antag	M1 ag	SF1 activator	Htt clearance	M1 ag confirm	M4 ag counter	others
CCCS(=O)(=O)N1CCCC(C(=O)N2CCC3(CC2)OCCO3)C1 (stereo not drawn)	0.221	-15.3	0.878	1.95*	-0.7	-35.0	-6.59	-10.4
CCCCn1c(O)c(C(C)=Nc2c(C)n(C)n(-c3ccccc3)c2=O)c(=O)[nH]c1=O	-0.0111	-27.3	-8.36*	1.44	-9.7	-12.4	.	.	M1 antag confirm=326*;mGluR4 antag=247
CC(=NCCCN1CCOCC1)c1c(O)n(Cc2ccccc2)c(=O)[nH]c1=O	0.0933	8.0	-0.448	0.245	-8.5	-7.2	.	.
COc1ccc(CN2CCCCC2c2cccnc2)cc1C (stereo not drawn)	-0.96	10.9	-5.38*	-0.88	1.9	61.6	.	.	M1 antag confirm=482*;mGluR4 antag=242
CCOCC(=O)NC1CCSC1=O (stereo not drawn)	-0.353	-14.4	0.128	0.0158	1.8	-0.2	.	.
Cc1cc2c(C(F)(F)F)cc(=O)oc2c2c1NCCC2	1.91	-7.9	-0.524	205*	-7.6	.	1315*	1119*
CCN1CCN(Cc2ccc(C)cc2)CC1	-0.188	-33.9	-0.0688	-0.331	6.0	.	.	.
CCCCCCOc1ccc(CN2CCN(C)CC2)cc1	-3.53*	-5.2	-3.25*	-0.394	-1.4	4.7	.	.	M1 antag confirm=502*;mGluR4 antag=222
COCCNC(=O)c1c(NC(=O)c2ccco2)n(Cc2ccccc2)c2nc3ccccc3nc12	4.3*	0.5	0.0467	3.56*	-3.7	.	40.4	17.7	D1 PAM confirm=10288*;D1 ag no DA=1576;Isoprot counter=i
Cc1cccc(N2CCc3c2nc2ccccc2c3N)c1	-1.8	-4.6	-0.9	-0.785	-5.8	.	.	.
